# From ChEMBL document CHEMBL1629572 (Antimicrob Agents Chemother, 2009)
# Assays:
# Neuraminidase [1] = molecular target: T1, Neuraminidase (Influenza A virus, UniProt B4URF0); test: Inhibition of Influenza A virus (A/Shiga/1/2002(H1N1)) neuraminidase after 30 mins by fluorescence analysis
# Neuraminidase [2] = molecular target: T1, Neuraminidase; test: Inhibition of Influenza A virus (A/Osaka/56/2004(H3N2)) neuraminidase after 30 mins by fluorescence analysis
# [3] = Inhibition of Influenza B virus (B/Saitama/01/2006(Victoria)) neuraminidase after 30 mins by fluorescence analysis
# Procedure, shortened: (§1)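 Virus NA source was mixed with compound in 32.5 mM MES-NaOH pH 6.5 with 4 mM CaCl2 and preincubated 10 min at room temperature. Reaction ran 30 min at room temperature with 100 μM (final) 4-MU-NANA. Fluorescence was read at ex 360/em 460 nm, in triplicate. IC50 came from linear regression of residual activity against log concentration, using concentrations giving 10–90% residual activity.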
# Neuraminidase [4] = molecular target: T1, Neuraminidase; test: Inhibition of Influenza A virus (A/seal/Massachusetts/1/1980(H7N7)) neuraminidase after 30 mins by fluorescence analysis
# Neuraminidase [5] = molecular target: T1, Neuraminidase; test: Inhibition of Influenza A virus (A/Yamagata/83/2006(H1N1)) neuraminidase after 30 mins by fluorescence analysis
# [6] = Inhibition of Influenza B virus (B/Yamagata/15/2002(Victoria)) neuraminidase after 30 mins by fluorescence analysis; procedure, shortened: as §1
# Neuraminidase [7] = molecular target: T1, Neuraminidase; test: Inhibition of Influenza A virus (A/Yamagata/1/2002(H3N2)) neuraminidase after 30 mins by fluorescence analysis
# Neuraminidase [8] = molecular target: T1, Neuraminidase; test: Inhibition of Influenza A virus (A/duck/Alberta/60/1976(H12N5)) neuraminidase after 30 mins by fluorescence analysis
# Neuraminidase [9] = molecular target: T1, Neuraminidase; test: Inhibition of Influenza A virus (A/Yamagata/3/2002(H1N1)) neuraminidase after 30 mins by fluorescence analysis
# [10] = Inhibition of Influenza B virus (B/Aichi/3/2006(Victoria)) neuraminidase after 30 mins by fluorescence analysis; procedure, shortened: as §1
# [11] = Inhibition of Influenza B virus (B/Saitama/01/2005(Yamagata)) neuraminidase after 30 mins by fluorescence analysis; procedure, shortened: as §1
# [12] = Inhibition of Influenza B virus (B/Shiga/31/2002(Yamagata)) neuraminidase after 30 mins by fluorescence analysis; procedure, shortened: as §1
# Neuraminidase [13] = molecular target: T1, Neuraminidase; test: Inhibition of Influenza A virus (A/duck/Memphis/546/1974(H11N9)) neuraminidase after 30 mins by fluorescence analysis
# Neuraminidase [14] = molecular target: T1, Neuraminidase; test: Inhibition of Influenza A virus (A/New York/55/2004(H3N2)) neuraminidase after 30 mins by fluorescence analysis
# [15] = Inhibition of Influenza B virus (B/Ohio/01/2005(Victoria)) neuraminidase after 30 mins by fluorescence analysis; procedure, shortened: as §1
# Neuraminidase [16] = molecular target: T1, Neuraminidase; test: Inhibition of Influenza A virus (A/Yamagata/2/2002(H3N2)) neuraminidase after 30 mins by fluorescence analysis
# Neuraminidase [17] = molecular target: T1, Neuraminidase; test: Inhibition of Influenza A virus (A/Aichi/2/1968(H3N2)) neuraminidase after 30 mins by fluorescence analysis
# [18] = Inhibition of Influenza B virus (B/Yamagata/398/2003(Victoria)) neuraminidase after 30 mins by fluorescence analysis; procedure, shortened: as §1
# T1 sequence (B4URF0 whole entry): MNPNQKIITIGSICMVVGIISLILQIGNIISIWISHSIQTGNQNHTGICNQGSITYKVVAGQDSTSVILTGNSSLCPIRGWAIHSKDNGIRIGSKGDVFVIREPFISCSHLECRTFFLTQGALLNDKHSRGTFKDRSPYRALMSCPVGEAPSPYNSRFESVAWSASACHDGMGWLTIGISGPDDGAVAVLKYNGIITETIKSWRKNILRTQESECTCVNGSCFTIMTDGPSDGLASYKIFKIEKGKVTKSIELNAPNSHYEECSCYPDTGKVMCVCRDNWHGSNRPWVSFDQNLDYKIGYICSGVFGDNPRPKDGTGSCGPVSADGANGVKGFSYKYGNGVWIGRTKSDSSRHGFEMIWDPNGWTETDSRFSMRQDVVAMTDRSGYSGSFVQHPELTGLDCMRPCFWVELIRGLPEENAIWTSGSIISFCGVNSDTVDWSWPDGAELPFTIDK
smiles,measurement,setting,value
CCCCCCCC(=O)OC[C@@H](O)[C@@H](OC)[C@@H]1OC(C(=O)O)=C[C@H](NC(=N)N)[C@H]1NC(C)=O [LANINAMIVIR OCTANOATE],IC50,Neuraminidase [1],733 nM
same,IC50,Neuraminidase [2],129 nM
same,IC50,[3],45500 nM
same,IC50,Neuraminidase [4],142 nM
same,IC50,Neuraminidase [5],733 nM
same,IC50,[6],6980 nM
same,IC50,Neuraminidase [7],56.6 nM
same,IC50,Neuraminidase [8],1140 nM
same,IC50,Neuraminidase [9],709 nM
same,IC50,[10],13800 nM
same,IC50,[11],3610 nM
same,IC50,[12],10500 nM
same,IC50,Neuraminidase [13],356 nM
same,IC50,Neuraminidase [14],136 nM
same,IC50,[15],12800 nM
same,IC50,Neuraminidase [16],46.6 nM
same,IC50,Neuraminidase [17],164 nM
same,IC50,[18],12400 nM
